Values after ≈ are worked out from the molar mass of the structure shown.
Columns and labels:
Format in all cases: functional
[1] = tested on: Escherichia coli; assay: Antibacterial activity against qnrS gene expressing Escherichia coli ATCC 25922 harboring ParC S80R mutant and pBK-QnrS1 by broth microdilution method
[2] = tested on: Escherichia coli; assay: Antibacterial activity against Escherichia coli ATCC 25922 harboring ParC S80R mutant by broth microdilution method
[3] = tested on: Escherichia coli; assay: Antibacterial activity against qnrS gene expressing Escherichia coli ATCC 25922 harboring GyrA S83L mutant and pBK-QnrS1 by broth microdilution method
[4] = tested on: Escherichia coli; assay: Antibacterial activity against qnrB gene expressing Escherichia coli ATCC 25922 harboring GyrA S83L mutant and pBK-QnrB1 by broth microdilution method
[5] = tested on: Escherichia coli; assay: Antibacterial activity against qnrA gene expressing Escherichia coli ATCC 25922 harboring GyrA S83L mutant and pBK-QnrA1 by broth microdilution method
[6] = tested on: Escherichia coli; assay: Antibacterial activity against qnrB gene expressing Escherichia coli ATCC 25922 harboring ParC S80R mutant and pBK-QnrB1 by broth microdilution method
[7] = tested on: Escherichia coli; assay: Antibacterial activity against qnrA gene expressing Escherichia coli ATCC 25922 harboring ParC S80R mutant and pBK-QnrA1 by broth microdilution method
[8] = tested on: Escherichia coli; assay: Antibacterial activity against Escherichia coli ATCC 25922 expressing qnrA gene and pBK-QnrA1 by broth microdilution method
[9] = tested on: Escherichia coli; assay: Antibacterial activity against Escherichia coli ATCC 25922 expressing qnrB gene and pBK-QnrB1 by broth microdilution method
[10] = tested on: Escherichia coli; assay: Antibacterial activity against Escherichia coli ATCC 25922 expressing qnrS gene and pBK-QnrS1 by broth microdilution method
[11] = tested on: Escherichia coli; assay: Antibacterial activity against Escherichia coli ATCC 25922 by broth microdilution method
[12] = tested on: Escherichia coli; assay: Antibacterial activity against Escherichia coli ATCC 25922 harboring GyrA S83L mutant by broth microdilution method
[13] = tested on: Escherichia coli; assay: Antibacterial activity against Escherichia coli ATCC 25922 harboring GyrA S83L mutant and ParC S80R mutant by broth microdilution method
[14] = tested on: Escherichia coli; assay: Antibacterial activity against qnrA gene expressing Escherichia coli ATCC 25922 harboring ParC S80R mutant, ParC S80R mutant and pBK-QnrA1 by broth microdilution method
[15] = tested on: Escherichia coli; assay: Antibacterial activity against qnrB gene expressing Escherichia coli ATCC 25922 harboring ParC S80R mutant, ParC S80R mutant and pBK-QnrB1 by broth microdilution method
[16] = tested on: Escherichia coli; assay: Antibacterial activity against qnrS gene expressing Escherichia coli ATCC 25922 harboring ParC S80R mutant, ParC S80R mutant and pBK-QnrS1 by broth microdilution method
[17] = tested on: Escherichia coli; assay: Antibacterial activity against Escherichia coli ATCC 25922 assessed as mutant prevention concentration
[18] = tested on: Escherichia coli; assay: Antibacterial activity against Escherichia coli ATCC 25922 expressing qnrA gene and pBK-QnrA1 assessed as mutant prevention concentration
[19] = tested on: Escherichia coli; assay: Antibacterial activity against Escherichia coli ATCC 25922 expressing qnrB gene and pBK-QnrB1 assessed as mutant prevention concentration
[20] = tested on: Escherichia coli; assay: Antibacterial activity against Escherichia coli ATCC 25922 expressing qnrS gene and pBK-QnrS1 assessed as mutant prevention concentration
[21] = tested on: Escherichia coli; assay: Antibacterial activity against Escherichia coli ATCC 25922 harboring GyrA S83L mutant assessed as mutant prevention concentration
[22] = tested on: Escherichia coli; assay: Antibacterial activity against qnrA gene expressing Escherichia coli ATCC 25922 harboring GyrA S83L mutant and pBK-QnrA1 assessed as mutant prevention concentration
[23] = tested on: Escherichia coli; assay: Antibacterial activity against qnrB gene expressing Escherichia coli ATCC 25922 harboring GyrA S83L mutant and pBK-QnrB1 assessed as mutant prevention concentration
[24] = tested on: Escherichia coli; assay: Antibacterial activity against qnrS gene expressing Escherichia coli ATCC 25922 harboring GyrA S83L mutant and pBK-QnrS1 assessed as mutant prevention concentration
[25] = tested on: Escherichia coli; assay: Antibacterial activity against Escherichia coli ATCC 25922 assessed as earliest time required to resistant colonies visible one step below mutant prevention concentration
[26] = tested on: Escherichia coli; assay: Antibacterial activity against Escherichia coli ATCC 25922 expressing qnrA gene and pBK-QnrA1 assessed as earliest time required to resistant colonies visible one step below mutant prevention concentration
[27] = tested on: Escherichia coli; assay: Antibacterial activity against Escherichia coli ATCC 25922 expressing qnrB gene and pBK-QnrB1 assessed as earliest time required to resistant colonies visible one step below mutant prevention concentration
[28] = tested on: Escherichia coli; assay: Antibacterial activity against Escherichia coli ATCC 25922 expressing qnrS gene and pBK-QnrS1 assessed as earliest time required to resistant colonies visible one step below mutant prevention concentration
[29] = tested on: Escherichia coli; assay: Antibacterial activity against Escherichia coli ATCC 25922 harboring GyrA S83L mutant assessed as earliest time required to resistant colonies visible one step below mutant prevention concentration
[30] = tested on: Escherichia coli; assay: Antibacterial activity against qnrA gene expressing Escherichia coli ATCC 25922 harboring GyrA S83L mutant and pBK-QnrA1 assessed as earliest time required to resistant colonies visible one step below mutant prevention concentration
[31] = tested on: Escherichia coli; assay: Antibacterial activity against qnrB gene expressing Escherichia coli ATCC 25922 harboring GyrA S83L mutant and pBK-QnrB1 assessed as earliest time required to resistant colonies visible one step below mutant prevention concentration
[32] = tested on: Escherichia coli; assay: Antibacterial activity against qnrS gene expressing Escherichia coli ATCC 25922 harboring GyrA S83L mutant and pBK-QnrS1 assessed as earliest time required to resistant colonies visible one step below mutant prevention concentration
[33] = tested on: Escherichia coli; assay: Antibacterial activity against Escherichia coli ATCC 25922 assessed as resistant colonies recovered one step below mutant prevention concentration
Outline: (§1)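 Resistant colonies recovered from Mueller-Hinton plates one concentration step below the MPC for each fluoroquinolone were retested for MIC. Mutants taken from plated concentrations closest to the MPC had the QRDRs of gyrA and parC analysed.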

[34] = tested on: Escherichia coli; assay: Antibacterial activity against Escherichia coli ATCC 25922 harboring GyrA S83L mutant assessed as resistant colonies recovered one step below mutant prevention concentration; outline: as §1
[35] = tested on: Escherichia coli; assay: Antibacterial activity against qnrA gene expressing Escherichia coli ATCC 25922 harboring GyrA S83L mutant and pBK-QnrA1 assessed as resistant colonies recovered one step below mutant prevention concentration; outline: as §1
[36] = tested on: Escherichia coli; assay: Antibacterial activity against qnrS gene expressing Escherichia coli ATCC 25922 harboring GyrA S83L mutant and pBK-QnrS1 assessed as resistant colonies recovered one step below mutant prevention concentration; outline: as §1
[37] = tested on: Escherichia coli; assay: Antibacterial activity against Escherichia coli ATCC 25922 expressing qnrA gene and pBK-QnrA1 assessed as resistant colonies recovered one step below mutant prevention concentration; outline: as §1
[38] = tested on: Escherichia coli; assay: Antibacterial activity against Escherichia coli ATCC 25922 expressing qnrB gene and pBK-QnrB1 assessed as resistant colonies recovered one step below mutant prevention concentration; outline: as §1
[39] = tested on: Escherichia coli; assay: Antibacterial activity against Escherichia coli ATCC 25922 expressing qnrS gene and pBK-QnrS1 assessed as resistant colonies recovered one step below mutant prevention concentration; outline: as §1
[40] = tested on: Escherichia coli; assay: Antibacterial activity against qnrB gene expressing Escherichia coli ATCC 25922 harboring GyrA S83L mutant and pBK-QnrB1 assessed as resistant colonies recovered one step below mutant prevention concentration; outline: as §1

C[C@H]1COc2c(N3CCN(C)CC3)c(F)cc3c(=O)c(C(=O)O)cn1c23.C[C@H]1COc2c(N3CCN(C)CC3)c(F)cc3c(=O)c(C(=O)O)cn1c23.O [LEVOFLOXACIN]
MBC [1]: 0.25 µg/mL
MIC [1]: 0.25 µg/mL
MBC [2]: 0.008 µg/mL
MBC [3]: 2 µg/mL
MBC [4]: 0.5 µg/mL
MIC [4]: 0.25 µg/mL
MBC [5]: 0.5 µg/mL
MBC [6]: 0.5 µg/mL
MIC [6]: 0.25 µg/mL
MBC [7]: 0.5 µg/mL
MIC [7]: 0.25 µg/mL
MBC [8]: 0.5 µg/mL
MBC [9]: 0.25 µg/mL
MBC [10]: 0.5 µg/mL
MIC [10]: 0.125 µg/mL
MBC [11]: 0.03 µg/mL
MBC [12]: 0.25 µg/mL
MIC [12]: 0.125 µg/mL
MBC [13]: 0.25 µg/mL
MIC [13]: 0.25 µg/mL
MBC [14]: 4 µg/mL
MIC [14]: 2 µg/mL
MBC [15]: 1 µg/mL
MBC [16]: 4 µg/mL
MIC [16]: 4 µg/mL
Activity [17]: 2 µg/mL
Activity [18]: 8 µg/mL
Activity [19]: 4 µg/mL
Activity [20]: 4 µg/mL
Activity [21]: 4 µg/mL
Activity [22]: 32 µg/mL
Activity [23]: 16 µg/mL
Activity [24]: 16 µg/mL
Time [25]: 48 h
Time [26]: 24 h
Time [27]: 48 h
Time [28]: 24 h
Time [29]: 24 h
Time [30]: 24 h
Time [31]: 72 h
Time [32]: 96 h
MIC [33]: 0.125 µg/mL
MIC [34]: 2 µg/mL
MIC [35]: 2 µg/mL
MIC [36]: 4 µg/mL

COc1c(N2C[C@@H]3CCCN[C@@H]3C2)c(F)cc2c(=O)c(C(=O)O)cn(C3CC3)c12 [MOXIFLOXACIN]
MBC [1]: 0.5 µg/mL (≈ 1.25 µM)
MIC [1]: 0.25 µg/mL (≈ 0.623 µM)
MBC [2]: 0.008 µg/mL (≈ 0.0199 µM)
MIC [2]: 0.008 µg/mL (≈ 0.0199 µM)
MBC [3]: 2 µg/mL (≈ 4.98 µM)
MIC [3]: 1 µg/mL (≈ 2.49 µM)
MBC [4]: 0.5 µg/mL (≈ 1.25 µM)
MIC [4]: 0.5 µg/mL (≈ 1.25 µM)
MBC [5]: 0.5 µg/mL (≈ 1.25 µM)
MIC [5]: 0.5 µg/mL (≈ 1.25 µM)
MBC [6]: 0.5 µg/mL (≈ 1.25 µM)
MIC [6]: 0.5 µg/mL (≈ 1.25 µM)
MBC [7]: 0.5 µg/mL (≈ 1.25 µM)
MIC [7]: 0.5 µg/mL (≈ 1.25 µM)
MBC [8]: 0.5 µg/mL (≈ 1.25 µM)
MIC [8]: 0.25 µg/mL (≈ 0.623 µM)
MBC [9]: 1 µg/mL (≈ 2.49 µM)
MIC [9]: 0.25 µg/mL (≈ 0.623 µM)
MBC [10]: 0.25 µg/mL (≈ 0.623 µM)
MIC [10]: 0.25 µg/mL (≈ 0.623 µM)
MBC [11]: 0.015 µg/mL (≈ 0.0374 µM)
MIC [11]: 0.008 µg/mL (≈ 0.0199 µM)
MBC [12]: 0.125 µg/mL (≈ 0.311 µM)
MBC [13]: 0.25 µg/mL (≈ 0.623 µM)
MIC [13]: 0.25 µg/mL (≈ 0.623 µM)
MBC [14]: 4 µg/mL (≈ 9.96 µM)
MBC [15]: 2 µg/mL (≈ 4.98 µM)
MIC [15]: 1 µg/mL (≈ 2.49 µM)
MBC [16]: 4 µg/mL (≈ 9.96 µM)
Activity [17]: 2 µg/mL
Activity [18]: 8 µg/mL
Activity [19]: 4 µg/mL
Activity [20]: 4 µg/mL
Activity [21]: 4 µg/mL
Activity [22]: 16 µg/mL
Activity [23]: 32 µg/mL
Activity [24]: 32 µg/mL
Time [25]: 48 h
Time [26]: 24 h
Time [27]: 24 h
Time [28]: 24 h
Time [29]: 24 h
Time [30]: 24 h
Time [31]: 24 h
Time [32]: 24 h
MIC [37]: 0.5 µg/mL (≈ 1.25 µM)
MIC [38]: 0.5 µg/mL (≈ 1.25 µM)
MIC [39]: 0.5 µg/mL (≈ 1.25 µM)
MIC [34]: 1 µg/mL (≈ 2.49 µM)
MIC [40]: 1 µg/mL (≈ 2.49 µM)
MIC [36]: 1 µg/mL (≈ 2.49 µM)

O=C(O)c1cn(C2CC2)c2cc(N3CCNCC3)c(F)cc2c1=O [CIPROFLOXACIN]
MBC [1]: 0.25 µg/mL (≈ 0.754 µM)
MBC [2]: 0.004 µg/mL (≈ 0.0121 µM)
MBC [3]: 1 µg/mL (≈ 3.02 µM)
MBC [4]: 0.5 µg/mL (≈ 1.51 µM)
MBC [5]: 0.5 µg/mL (≈ 1.51 µM)
MBC [6]: 0.25 µg/mL (≈ 0.754 µM)
MBC [7]: 0.25 µg/mL (≈ 0.754 µM)
MBC [8]: 0.125 µg/mL (≈ 0.377 µM)
MBC [9]: 0.125 µg/mL (≈ 0.377 µM)
MBC [10]: 0.25 µg/mL (≈ 0.754 µM)
MBC [11]: 0.015 µg/mL (≈ 0.0453 µM)
MBC [12]: 0.125 µg/mL (≈ 0.377 µM)
MBC [13]: 2 µg/mL (≈ 6.04 µM)
MBC [14]: 4 µg/mL (≈ 12.1 µM)
MBC [15]: 2 µg/mL (≈ 6.04 µM)
MBC [16]: 4 µg/mL (≈ 12.1 µM)
Activity [17]: 1 µg/mL
Activity [18]: 8 µg/mL
Activity [19]: 2 µg/mL
Activity [20]: 4 µg/mL
Activity [21]: 4 µg/mL
Activity [22]: 16 µg/mL
Activity [23]: 8 µg/mL
Activity [24]: 8 µg/mL
Time [25]: 48 h
Time [26]: 48 h
Time [27]: 72 h
Time [28]: 24 h
Time [29]: 24 h
Time [30]: 24 h
Time [31]: 24 h
Time [32]: 24 h
